Test results from ChEMBL document CHEMBL4265954, “Discovery of potent liver-selective stearoyl-CoA desaturase-1 (SCD1) inhibitors, thiazole-4-acetic acid derivatives, for the treatment of diabetes, hepatic steatosis, and obesity” (Eur J Med Chem, 2018).
In brackets after ≈: the same amount, converted by molar mass. Activity calls are given as the source filed them. The calls are words filed in the database; no cut-off is given here.

Experiments:
Mus musculus [1] = test: Ex vivo inhibition of SCD1 in C57BL/6J mouse eyelid assessed as residual activity at 1 mg/kg, po treated for 6 hrs followed by incubation with [14C]stearoyl-CoA substrate for 30 mins by TLC assay relative to control; type: organism-based
Method in brief: (§1)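 Male 6-week-old C57BL/6J mice dosed orally as a suspension in 0.5% methylcellulose. Liver or eyelid was taken 6 or 24 h later and homogenized in 100 mM Tris-HCl pH 7.4 with 0.25 M sucrose. S9 was obtained at 10,000 × g, 4 °C. S9 was incubated with [14C]stearoyl-CoA, NADH, MgCl2 and cytochrome b5 at room temperature, 10 min for liver and 30 min for eyelid. Lipids were saponified and run on AgNO3 TLC to quantify stearate and oleate. Result is % of vehicle control.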

Mus musculus [2] = test: Ex vivo inhibition of SCD1 in C57BL/6J mouse liver assessed as residual activity at 10 mg/kg, po treated for 6 hrs followed by incubation with [14C]stearoyl-CoA substrate for 10 mins by TLC assay relative to control; type: functional; method in brief: as §1
[3] = Solubility of the compound in PBS at pH 7.2; type: physicochemical
Mus musculus [4] = test: Ex vivo inhibition of SCD1 in C57BL/6J mouse eyelid treated orally for 6 hrs followed by incubation with [14C]stearoyl-CoA substrate for 30 mins by TLC assay; type: organism-based; details: po; method in brief: as §1
Mus musculus [5] = test: Ex vivo inhibition of SCD1 in C57BL/6J mouse eyelid assessed as residual activity at 100 mg/kg, po treated for 24 hrs followed by incubation with [14C]stearoyl-CoA substrate for 30 mins by TLC assay relative to control; type: organism-based; method in brief: as §1
Mus musculus [6] = test: Ex vivo inhibition of SCD1 in C57BL/6J mouse eyelid assessed as residual activity at 0.1 mg/kg, po treated for 24 hrs followed by incubation with [14C]stearoyl-CoA substrate for 30 mins by TLC assay relative to control; type: organism-based; method in brief: as §1
Mus musculus [7] = test: Ex vivo inhibition of SCD1 in C57BL/6J mouse liver assessed as residual activity at 1 mg/kg, po treated for 24 hrs followed by incubation with [14C]stearoyl-CoA substrate for 10 mins by TLC assay relative to control; type: functional; method in brief: as §1
Mus musculus [8] = test: Ex vivo inhibition of SCD1 in C57BL/6J mouse eyelid assessed as residual activity at 10 mg/kg, po treated for 6 hrs followed by incubation with [14C]stearoyl-CoA substrate for 30 mins by TLC assay relative to control; type: organism-based; method in brief: as §1
[9] = AUC (0 to infinity) in C57BL/6J mouse at 10 mg/kg, po; type: ADME, organism-based; parameters: dose 10 mg/kg, time infinity, route oral; details: in vivo
Acyl-CoA desaturase 1 = biological target: T1, Acyl-CoA desaturase 1 (Mus musculus, UniProt P13516); test: Inhibition of mouse liver microsome SCD assessed as reduction in [3H]H2O production using stearoyl [9,10-3H]CoA as substrate in presence of NADH incubated for 30 mins by scintillation counting method; type: microsomes
T1 sequence (P13516 whole entry): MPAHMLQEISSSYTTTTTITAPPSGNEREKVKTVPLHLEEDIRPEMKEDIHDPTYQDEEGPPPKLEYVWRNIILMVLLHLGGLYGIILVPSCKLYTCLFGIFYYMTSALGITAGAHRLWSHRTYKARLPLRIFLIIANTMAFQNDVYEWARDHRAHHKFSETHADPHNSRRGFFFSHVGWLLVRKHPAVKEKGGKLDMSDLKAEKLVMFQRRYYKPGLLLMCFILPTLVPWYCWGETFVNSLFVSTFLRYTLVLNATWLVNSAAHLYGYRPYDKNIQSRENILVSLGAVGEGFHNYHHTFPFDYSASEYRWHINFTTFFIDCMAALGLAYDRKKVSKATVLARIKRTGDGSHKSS
Method in brief: (§2)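 Desaturation of [9,10-3H]stearoyl-CoA measured as released [3H]H2O. Water was separated from charcoal-adsorbed substrate by filtration and counted by scintillation. Remaining activity = (compound − background)/(control − background). DMSO wells served as control and pre-stopped wells as background. IC50 was interpolated from the two points bracketing 50%.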

Mus musculus [10] = test: Ex vivo inhibition of SCD1 in C57BL/6J mouse liver assessed as residual activity at 1 mg/kg, po treated for 6 hrs followed by incubation with [14C]stearoyl-CoA substrate for 10 mins by TLC assay relative to control; type: functional; method in brief: as §1
Mus musculus [11] = test: Ex vivo inhibition of SCD1 in C57BL/6J mouse liver assessed as residual activity at 0.1 mg/kg, po treated for 24 hrs followed by incubation with [14C]stearoyl-CoA substrate for 10 mins by TLC assay relative to control; type: functional; method in brief: as §1
Mus musculus [12] = test: Ex vivo inhibition of SCD1 in C57BL/6J mouse liver assessed as residual activity at 0.1 mg/kg, po treated for 6 hrs followed by incubation with [14C]stearoyl-CoA substrate for 10 mins by TLC assay relative to control; type: functional; method in brief: as §1
Mus musculus [13] = test: Ex vivo inhibition of SCD1 in C57BL/6J mouse liver treated orally for 6 hrs followed by incubation with [14C]stearoyl-CoA substrate for 10 mins by TLC assay; type: functional, organism-based; method in brief: as §1
Mus musculus [14] = test: Ex vivo inhibition of SCD1 in C57BL/6J mouse eyelid assessed as residual activity at 1 mg/kg, po treated for 24 hrs followed by incubation with [14C]stearoyl-CoA substrate for 30 mins by TLC assay relative to control; type: organism-based; method in brief: as §1
Mus musculus [15] = test: Ex vivo inhibition of SCD1 in C57BL/6J mouse eyelid assessed as residual activity at 10 mg/kg, po treated for 24 hrs followed by incubation with [14C]stearoyl-CoA substrate for 30 mins by TLC assay relative to control; type: organism-based; method in brief: as §1
Mus musculus [16] = test: Ex vivo inhibition of SCD1 in C57BL/6J mouse liver assessed as residual activity at 10 mg/kg, po treated for 24 hrs followed by incubation with [14C]stearoyl-CoA substrate for 10 mins by TLC assay relative to control; type: functional; method in brief: as §1
[17] = Oral bioavailability in C57BL/6J mouse at 10 mg/kg; type: ADME, organism-based; details: in vivo
Method in brief: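 Two male C57BL/6J mice per route, 10 mg/kg po and 1 mg/kg iv. Plasma concentration–time profiles gave Cmax, tmax, terminal half-life and AUC0-inf. Bioavailability was derived from the po and iv data.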

Mus musculus [18] = test: Antiobesity activity in high fat diet fed C57BL/6J mouse assessed as reduction in diet-induced body weight gain at 10 mg/kg, po administered as diet mixture for 43 days relative to control; type: functional
Method in brief: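 C57BL/6J mice, individually housed, fed HFD for one month, then given HFD admixed with drug (0.0040% for 3 mg/kg/day, 0.0133% for 10 mg/kg/day) for 43 days, from 10 to 16 weeks of age. Chow-fed normal group as control. Body weight measured every 3–4 days. Mean ± SD, n=5–8. Dunnett's test versus HFD control.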

[19] = biological target: Acyl-CoA (8-3)-desaturase (Homo sapiens, UniProt O60427); test: Inhibition of delta-5 fatty acid desaturase (unknown origin)
Chain of Acyl-CoA (8-3)-desaturase (O60427 whole entry): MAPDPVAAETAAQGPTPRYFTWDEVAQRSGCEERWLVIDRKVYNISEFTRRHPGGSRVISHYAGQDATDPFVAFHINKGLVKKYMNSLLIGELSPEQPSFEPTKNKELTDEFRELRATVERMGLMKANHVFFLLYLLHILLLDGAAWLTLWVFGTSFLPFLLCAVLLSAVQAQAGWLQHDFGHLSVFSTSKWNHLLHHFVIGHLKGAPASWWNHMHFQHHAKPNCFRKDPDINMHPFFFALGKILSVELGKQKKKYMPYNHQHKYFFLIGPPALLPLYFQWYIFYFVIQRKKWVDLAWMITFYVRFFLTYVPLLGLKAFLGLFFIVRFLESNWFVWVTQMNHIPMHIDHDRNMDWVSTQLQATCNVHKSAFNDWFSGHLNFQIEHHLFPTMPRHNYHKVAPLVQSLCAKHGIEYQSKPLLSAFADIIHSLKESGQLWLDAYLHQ

Mus musculus [20] = test: Ex vivo inhibition of SCD1 in C57BL/6J mouse eyelid assessed as residual activity at 0.1 mg/kg, po treated for 6 hrs followed by incubation with [14C]stearoyl-CoA substrate for 30 mins by TLC assay relative to control; type: organism-based; method in brief: as §1
Stearoyl-CoA desaturase = biological target: T2, Stearoyl-CoA desaturase (Homo sapiens, UniProt O00767); test: Inhibition of recombinant human SCD1 expressed in baculovirus expression system assessed as reduction in [3H]H2O production using stearoyl [9,10-3H]CoA as substrate in presence of NADH incubated for 30 mins by scintillation counting method; method in brief: as §2
T2 sequence (O00767 whole entry): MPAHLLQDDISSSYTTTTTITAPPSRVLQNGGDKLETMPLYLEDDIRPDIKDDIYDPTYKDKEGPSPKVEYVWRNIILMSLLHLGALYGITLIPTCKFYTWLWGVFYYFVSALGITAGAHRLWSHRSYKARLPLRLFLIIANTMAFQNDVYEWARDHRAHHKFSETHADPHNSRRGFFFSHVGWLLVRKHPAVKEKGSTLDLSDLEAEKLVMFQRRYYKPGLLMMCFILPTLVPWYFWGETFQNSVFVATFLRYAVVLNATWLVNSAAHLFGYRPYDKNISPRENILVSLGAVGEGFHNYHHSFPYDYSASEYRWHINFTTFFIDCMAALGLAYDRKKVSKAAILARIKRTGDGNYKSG

[21] = Apparent permeability of the compound in human Caco2 cells; type: ADME, cell-based; details: Caco-2

Cc1csc(NC(=O)c2ccc(CNc3ccccc3C)cc2)n1
Activity (Mus musculus [1]): 41%
Activity (Mus musculus [2]): 22%
solubility [3]: 2.4 µM (≈ 0.81 µg/mL)
inhibition (INH) (Mus musculus [4]): Dose-dependent effect
Activity (Mus musculus [5]): 4%
Activity (Mus musculus [6]): 100%
Activity (Mus musculus [7]): 120%
Activity (Mus musculus [8]): -2%
AUC(0-inf) [9]: 2.4 µM·h
IC50 (Acyl-CoA desaturase 1): 3.8 nM
Activity (Mus musculus [10]): 24%
Activity (Mus musculus [11]): 105%
Activity (Mus musculus [12]): 58%
inhibition (Mus musculus [13]): Dose-dependent effect
Activity (Mus musculus [14]): 82%
Activity (Mus musculus [15]): 4%
Activity (Mus musculus [16]): 109%
bioavailability [17]: 15%
Activity (Mus musculus [18]): Active
IC50 [19]: > 30000 nM
Activity (Mus musculus [20]): 144%
IC50 (Stearoyl-CoA desaturase): 6.4 nM
Papp [21]: 12.7 ×10⁻⁶ cm/s
